In article PMC5776616 (Experimental and Therapeutic Medicine, 2017):
Where no end group is shown, it is not given here.

Key:
S. mutans UA 159 [1] = experiment: MIC by broth microdilution, planktonic S. mutans UA159; type: cell-based, Streptococcus mutans; conditions: for MICs against the S. mutans strains: range over both S. mutans strains (UA159 and GS-5); for increase of antibacterial activity against S. mutans compared with hLF1-11 alone: planktonic S. mutans, from MICs
In short: (§1)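 Strains were grown anaerobically overnight in BHI at 37°C, diluted 1:20 and grown anaerobically 2.5 h to mid-log phase. Two-fold serial peptide dilutions in BHI were set up in 96-well round-bottom plates, and the final inoculum was 1×10^5 CFU/ml. The MIC was reported as the median of at least three independent experiments.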

[2] = test system: multi-species biofilm of luc-ldh reporter strain of S. mutans, S. gordonii ATCC-10558 and S. sanguis ATCC-49295; experiment: Multi-species biofilm; type: cell-based; conditions: for growth of S. gordonii and S. sanguis in multi-species biofilm: 5 min after treatment, peptide 128 µg/ml; for relative strength of effect on S. mutans in multi-species biofilm (ranking): order in words: strongest effects, followed by, then, Fig. 2B
In short: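 Mid-log cultures were adjusted to 1×10^7 CFU/ml in BHI with 0.5% sucrose (S. mutans luc-ldh reporter), 0.5% glucose (S. gordonii) or 0.5% mannose (S. sanguis). Wells were spun and grown anaerobically 4 h at 37°C into biofilm. Peptide in PBS was added at a final 128 µg/ml, then replaced with sugar-containing BHI. OD600 was read at 5–120 min, and S. mutans RLU after adding 1 mM D-luciferin. Groups were compared by one-way ANOVA.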

S. gordonii ATCC-10558 = experiment: MIC by broth microdilution, planktonic S. gordonii; type: cell-based, Streptococcus gordonii
In short: as §1

S. sanguis ATCC-49295 = experiment: MIC by broth microdilution, planktonic S. sanguis; type: cell-based, Streptococcus sanguis
In short: as §1

S. mutans UA 159 [3] = experiment: Differential protein expression; type: cell-based, Streptococcus mutans
In short: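 Mid-log S. mutans UA 159 (BHI, anaerobic, 1×10^6 CFU/ml) was exposed to test peptide at 20 µg/ml or an equal volume of sterile water, anaerobically at 37°C for 1 h. Cells were pelleted at 4°C and lysed with lysozyme plus protease inhibitors, on ice with sonication. Protein was cleaned, quantified and CyDye minimal-labelled. Spots were identified by positive-ion reflection MALDI-TOF-MS over m/z 700–4,000.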

[4] = S. mutans UA 159, C11H 20 µg/ml 1 h vs water control, gi|24379038

Sequence: GRRRRSVQWCA [hLF1-11, reference compound]
- MICs against the S. mutans strains (S. mutans UA 159 [1]; planktonic): 37.33 to 48.00 µg/mL
- growth of S. gordonii and S. sanguis in multi-species biofilm [2]: not affected

Sequence: LSTFFRLFN [C12]
- MIC against S. mutans (S. mutans UA 159 [1]; planktonic): > 256 µg/mL
- MIC against S. gordonii (S. gordonii ATCC-10558): > 256 µg/mL
- MIC against S. sanguis (S. sanguis ATCC-49295): > 256 µg/mL
- growth of S. gordonii and S. sanguis in multi-species biofilm [2]: not affected

Sequence: LSTFFRLFNGRRRRSVQWCA [C12H]
- increase of antibacterial activity against S. mutans compared with hLF1-11 alone (S. mutans UA 159 [1]): 3–4 times
- MICs against the S. mutans strains (S. mutans UA 159 [1]; planktonic): 10.67 to 13.33 µg/mL
- growth of S. gordonii and S. sanguis in multi-species biofilm [2]: not affected
- relative strength of effect on S. mutans in multi-species biofilm (ranking) [2]: strongest effects

Sequence: LSTFFRLFNRSFTQGRRRRSVQWCA [C14H]
- increase of antibacterial activity against S. mutans compared with hLF1-11 alone (S. mutans UA 159 [1]): 3–4 times
- MICs against the S. mutans strains (S. mutans UA 159 [1]; planktonic): 10.67 to 13.33 µg/mL
- growth of S. gordonii and S. sanguis in multi-species biofilm [2]: not affected

Sequence: STFFRLFNRSFTQGRRRRSVQWCA [C13H]
- increase of antibacterial activity against S. mutans compared with hLF1-11 alone (S. mutans UA 159 [1]): 3–4 times
- MICs against the S. mutans strains (S. mutans UA 159 [1]; planktonic): 10.67 to 13.33 µg/mL
- growth of S. gordonii and S. sanguis in multi-species biofilm [2]: not affected

Sequence: TFFRLFNRGRRRRSVQWCA [C8H]
- increase of antibacterial activity against S. mutans compared with hLF1-11 alone (S. mutans UA 159 [1]): 3–4 times
- MICs against the S. mutans strains (S. mutans UA 159 [1]; planktonic): 10.67 to 13.33 µg/mL
- growth of S. gordonii and S. sanguis in multi-species biofilm [2]: not affected
- relative strength of effect on S. mutans in multi-species biofilm (ranking) [2]: then

Sequence: TFFRLFNRSFTGRRRRSVQWCA [C11H]
- increase of antibacterial activity against S. mutans compared with hLF1-11 alone (S. mutans UA 159 [1]): 3–4 times
- MICs against the S. mutans strains (S. mutans UA 159 [1]; planktonic): 10.67 to 13.33 µg/mL
- growth of S. gordonii and S. sanguis in multi-species biofilm [2]: not affected
- relative strength of effect on S. mutans in multi-species biofilm (ranking) [2]: strongest effects
- Average ration: Heat shock protein GrpE (HSP-70 cofactor) (master no. 1781) (S. mutans UA 159 [3]; S. mutans UA 159, C11H 20 µg/ml 1 h vs water control, gi|24378605): −4.2
- Average ration: NAD synthetase (master no. 1628) (S. mutans UA 159 [3]; S. mutans UA 159, C11H 20 µg/ml 1 h vs water control, gi|24378953): −4.12
- Average ration: Putative cell division A protein DivIV (master no. 1355) (S. mutans UA 159 [3]; [4]): −8
- Average ration: Putative cell division protein DivIVA (master no. 1327) (S. mutans UA 159 [3]; [4]): −11.09
- Average ration: Putative cell division protein DivIVA (master no. 1341) (S. mutans UA 159 [3]; [4]): −5.58
- Average ration: Putative 40K cell wall protein precursor (master no. 654) (S. mutans UA 159 [3]; S. mutans UA 159, C11H 20 µg/ml 1 h vs water control, gi|24379086): −4.75
- Average ration: Branch ed-chain amino acid aminotransferase (master no. 1241) (S. mutans UA 159 [3]; S. mutans UA 159, C11H 20 µg/ml 1 h vs water control, gi|24379628): −5.4
- Average ration: Orotate phosphoribo-syltransferase (master no. 2141) (S. mutans UA 159 [3]; S. mutans UA 159, C11H 20 µg/ml 1 h vs water control, gi|24379645): −4.63
- Average ration: Putative dTDP-4-keto-L-rhamnose reductase (master no. 2068) (S. mutans UA 159 [3]; S. mutans UA 159, C11H 20 µg/ml 1 h vs water control, gi|24379857): −5.54
- Average ration: Ribosome recycling factor (master no. 2072) (S. mutans UA 159 [3]; S. mutans UA 159, C11H 20 µg/ml 1 h vs water control, gi|24380004): −4.7
- Average ration: Hypothetical protein SMU.1716c (master no. 2188) (S. mutans UA 159 [3]; S. mutans UA 159, C11H 20 µg/ml 1 h vs water control, gi|24380090): −6.14
- Average ration: Putative trans-2-enoyl-ACP reductase (master no. 1551) (S. mutans UA 159 [3]; S. mutans UA 159, C11H 20 µg/ml 1 h vs water control, gi|24380114): −4.34
- Average ration: Hypothetical protein SMU.1760c (master no. 1506) (S. mutans UA 159 [3]; S. mutans UA 159, C11H 20 µg/ml 1 h vs water control, gi|24380128): −5.93
- Average ration: Hypothetical protein SMU.1789c (master no. 1576) (S. mutans UA 159 [3]; S. mutans UA 159, C11H 20 µg/ml 1 h vs water control, gi|24380155): −6.04
- Average ration: Elongation factor P (master no. 2035) (S. mutans UA 159 [3]; S. mutans UA 159, C11H 20 µg/ml 1 h vs water control, gi|24380208): −4.19
- Average ration: Single-strand DNA-binding protein (master no. 2334) (S. mutans UA 159 [3]; S. mutans UA 159, C11H 20 µg/ml 1 h vs water control, gi|24380219): −5.37
- Average ration: Inositol-5 monophosphate dehydrogenase (master no. 824) (S. mutans UA 159 [3]; S. mutans UA 159, C11H 20 µg/ml 1 h vs water control, gi|24380485): −12.84
- 21 protein spots with a mean change ratio of 1.5 (S. mutans UA 159 [3]; S. mutans UA 159, C11H 20 µg/ml, 1 h): downregulated
